Assay results as given in ChEMBL document CHEMBL2062488, “Exploration of diverse hinge-binding scaffolds for selective Aurora kinase inhibitors” (Bioorg Med Chem Lett, 2012).

Columns and labels:
NCI-H1299 = test: Cell cycle arrest in human NCI-H1299 assessed as induction of polyploidy after 48 hrs by Hoechst staining-based fluorescence microscopic analysis; type: functional; conditions: NCI-H1299, 48 h
How it was run: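 NCI-H1299 cells seeded at 4 K/well and left overnight to adhere. Compounds at varying concentrations added in duplicate wells, RPMI 1640 with 10% fetal calf serum, 37 °C for 48 h. Cells fixed in 3% formalin for 1 h, Hoechst-stained and imaged by high-content fluorescence microscopy (360/460 nm) for nuclear area. Polyploid (≥4N) cells had nuclear area >750. EC15 is the concentration giving 15% polyploid cells, from least-squares fit of log dose-response.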

Aurora kinase B [1] = molecular target: T1, Aurora kinase B (Homo sapiens, UniProt Q96GD4); test: Inhibition of Aurora B kinase by HTRF analysis in presence of 1 mM ATP
Homo sapiens = species: Homo sapiens; test: Selectivity ratio of IC50 for Aurora A kinase to IC50 for Aurora B kinase
Aurora kinase A [2] = molecular target: T2, Aurora kinase A (Homo sapiens, UniProt O14965); test: Inhibition of Aurora A kinase by HTRF analysis in presence of 1 mM ATP
T2 sequence (O14965 whole entry): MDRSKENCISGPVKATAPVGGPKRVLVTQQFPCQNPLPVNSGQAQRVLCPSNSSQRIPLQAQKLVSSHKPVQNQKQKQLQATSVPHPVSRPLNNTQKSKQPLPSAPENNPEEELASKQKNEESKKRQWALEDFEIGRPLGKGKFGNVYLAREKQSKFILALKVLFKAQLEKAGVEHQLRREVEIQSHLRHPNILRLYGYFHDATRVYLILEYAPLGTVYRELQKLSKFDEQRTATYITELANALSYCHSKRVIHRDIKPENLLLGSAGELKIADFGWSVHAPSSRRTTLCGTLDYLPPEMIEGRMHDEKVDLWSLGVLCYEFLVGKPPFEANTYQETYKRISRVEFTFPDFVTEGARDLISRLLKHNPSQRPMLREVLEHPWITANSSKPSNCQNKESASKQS

Mus musculus [3] = test: AUC in mouse at 10 mg/kg, po; type: ADME, organism-based, Plasma; set-up: dose 10 mg/kg, route oral; conditions: in vivo
How it was run: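 Pyrrolotriazines were given by oral cassette dosing at 10 mpk, with several compounds in one cassette. Oral exposure is reported as AUC.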

[4] = Distribution half life in mouse at 3 mg/kg, iv; type: ADME, organism-based; set-up: dose 3 mg/kg, route intravenous; conditions: in vivo, read-out: alphat1/2 (converted)
[5] = Oral bioavailability in mouse at 10 mg/kg; type: ADME, organism-based; conditions: in vivo
[6] = Clearance in mouse at 3 mg/kg, iv; type: ADME, organism-based; set-up: dose 3 mg/kg, route intravenous; conditions: in vivo
[7] = Volume of distribution in mouse at 3 mg/kg, iv; type: ADME, organism-based; set-up: dose 3 mg/kg, route intravenous; conditions: in vivo
Aurora kinase A [8] = molecular target: T2, Aurora kinase A; test: Inhibition of Aurora A kinase in presence of 10 uM ATP
[9] = molecular target: T3, Calcium/calmodulin-dependent protein kinase type IV (Homo sapiens, UniProt Q16566); test: Inhibition of Camk4 in presence of 10 uM ATP
T3 sequence (Q16566 whole entry): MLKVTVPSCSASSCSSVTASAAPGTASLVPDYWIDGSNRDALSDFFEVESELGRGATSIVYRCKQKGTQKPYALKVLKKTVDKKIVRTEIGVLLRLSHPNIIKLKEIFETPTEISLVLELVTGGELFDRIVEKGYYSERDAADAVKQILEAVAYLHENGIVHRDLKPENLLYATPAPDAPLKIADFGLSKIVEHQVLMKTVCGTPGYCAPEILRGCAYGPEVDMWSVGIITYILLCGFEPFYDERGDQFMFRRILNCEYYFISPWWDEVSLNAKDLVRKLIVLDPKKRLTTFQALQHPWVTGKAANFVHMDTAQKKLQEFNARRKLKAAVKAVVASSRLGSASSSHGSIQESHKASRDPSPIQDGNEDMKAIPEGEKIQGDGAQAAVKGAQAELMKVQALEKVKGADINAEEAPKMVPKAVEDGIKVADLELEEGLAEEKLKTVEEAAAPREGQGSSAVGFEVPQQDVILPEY

[10] = molecular target: T4, Serine/threonine-protein kinase PLK4 (Homo sapiens, UniProt O00444); test: Inhibition of Plk4 in presence of 10 uM ATP
T4 sequence (O00444 whole entry): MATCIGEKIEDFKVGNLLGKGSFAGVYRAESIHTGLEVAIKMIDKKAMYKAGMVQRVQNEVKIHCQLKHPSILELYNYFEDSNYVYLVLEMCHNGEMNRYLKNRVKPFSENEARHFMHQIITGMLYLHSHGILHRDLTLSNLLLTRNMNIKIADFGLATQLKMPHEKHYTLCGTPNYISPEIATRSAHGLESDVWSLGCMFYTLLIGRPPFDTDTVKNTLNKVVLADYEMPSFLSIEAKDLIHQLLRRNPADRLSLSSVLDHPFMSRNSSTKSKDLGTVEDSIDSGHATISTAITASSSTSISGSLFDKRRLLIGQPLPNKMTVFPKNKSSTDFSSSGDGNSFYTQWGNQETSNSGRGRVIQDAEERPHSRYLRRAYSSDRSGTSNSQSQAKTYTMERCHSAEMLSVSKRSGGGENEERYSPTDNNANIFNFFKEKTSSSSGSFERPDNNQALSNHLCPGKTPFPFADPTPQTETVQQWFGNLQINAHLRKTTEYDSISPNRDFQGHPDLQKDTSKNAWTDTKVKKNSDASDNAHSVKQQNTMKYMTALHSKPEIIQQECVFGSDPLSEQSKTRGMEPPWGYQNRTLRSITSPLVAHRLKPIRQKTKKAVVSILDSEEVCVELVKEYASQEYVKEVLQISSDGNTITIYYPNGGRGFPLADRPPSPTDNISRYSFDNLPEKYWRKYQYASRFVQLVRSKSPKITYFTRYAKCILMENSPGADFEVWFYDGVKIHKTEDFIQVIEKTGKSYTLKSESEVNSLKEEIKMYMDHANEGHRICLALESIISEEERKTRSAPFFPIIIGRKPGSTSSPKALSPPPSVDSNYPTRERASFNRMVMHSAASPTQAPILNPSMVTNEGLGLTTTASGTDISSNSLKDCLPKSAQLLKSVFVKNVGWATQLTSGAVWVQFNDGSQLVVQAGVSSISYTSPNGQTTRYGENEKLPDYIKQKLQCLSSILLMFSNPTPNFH

[11] = molecular target: Activin receptor type-1-like (Homo sapiens, UniProt P37023); test: Inhibition of Alk1 in presence of 10 uM ATP
Aurora kinase B [12] = molecular target: T1, Aurora kinase B; test: Inhibition of Aurora B kinase in presence of 10 uM ATP
Mus musculus [13] = test: Inhibition of histone 3 phosphorylation in leukemia xenografted mouse model at 50 mg/kg, ip measured after 4 hrs; type: functional; conditions: route intraperitoneal
How it was run: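 Leukemia-engrafted mouse model dosed 50 mpk IP. Histone H3 phosphorylation was measured 4 h after the dose as percent inhibition.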

T1 sequence (Q96GD4 whole entry): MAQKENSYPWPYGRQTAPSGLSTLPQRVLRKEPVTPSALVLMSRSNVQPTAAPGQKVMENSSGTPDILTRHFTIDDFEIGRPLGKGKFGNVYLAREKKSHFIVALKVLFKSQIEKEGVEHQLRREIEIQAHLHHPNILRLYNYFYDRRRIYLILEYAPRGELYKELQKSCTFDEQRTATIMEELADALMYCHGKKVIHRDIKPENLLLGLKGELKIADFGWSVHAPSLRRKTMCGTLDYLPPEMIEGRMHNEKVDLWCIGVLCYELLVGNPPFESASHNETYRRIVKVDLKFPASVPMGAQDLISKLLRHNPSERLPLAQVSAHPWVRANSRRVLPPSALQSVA
Activin receptor type-1-like, sequence (P37023 whole entry): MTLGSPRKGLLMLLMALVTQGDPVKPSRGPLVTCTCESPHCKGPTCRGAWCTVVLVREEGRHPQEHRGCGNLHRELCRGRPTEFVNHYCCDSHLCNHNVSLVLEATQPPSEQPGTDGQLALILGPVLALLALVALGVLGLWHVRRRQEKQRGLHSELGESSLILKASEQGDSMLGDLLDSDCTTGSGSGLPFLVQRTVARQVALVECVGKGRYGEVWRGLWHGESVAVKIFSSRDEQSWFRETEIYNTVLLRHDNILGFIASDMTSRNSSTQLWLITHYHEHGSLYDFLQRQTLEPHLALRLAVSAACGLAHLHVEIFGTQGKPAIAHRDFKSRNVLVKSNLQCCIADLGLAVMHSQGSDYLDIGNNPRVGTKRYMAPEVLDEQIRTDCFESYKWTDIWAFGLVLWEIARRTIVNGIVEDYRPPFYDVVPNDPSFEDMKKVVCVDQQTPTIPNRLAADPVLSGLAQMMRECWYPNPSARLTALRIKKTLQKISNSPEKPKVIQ

Compound | EC15 (NCI-H1299) [nM] | IC50 (Aurora kinase B [1]) [nM] | Ratio IC50 (Homo sapiens) | IC50 (Aurora kinase A [2]) [nM] | other results
Nc1ncnn2ccc(C(=O)Nc3ccc(NC(=O)Nc4ccc(F)cc4)cc3)c12 | 16 | 36 | 2.4 | 88 | –
Nc1nsc2cccc(C(=O)Nc3cccc(CNC(=O)Nc4cccc(F)c4)c3)c12 | 18 | – | – | – | –
Nc1nsc2cccc(C(=O)Nc3cccc(CNC(=O)Nc4ccc(F)c(F)c4)c3)c12 | 21 | 36 | 347 | 12500 | –
Cc1ccc(NC(=O)NCc2cccc(NC(=O)c3cccc4onc(N)c34)c2)cc1 | 1 | – | – | – | –
Nc1noc2cccc(C(=O)Nc3cccc(CNC(=O)Nc4ccc(C(F)(F)F)cc4)c3)c12 | 13 | – | – | – | AUC (Mus musculus [3]): 61 uM.hr/ml; half-life [4]: 1.3 h; bioavailability [5]: 77%; clearance [6]: 2.17 mL/min/kg; Vd [7]: 0.23 L/kg
Nc1ncnn2ccc(C(=O)Nc3ccc(NC(=O)NC4CCCC4)cc3)c12 | 15 | – | – | – | –
Cn1nc(N)c2c(C(=O)Nc3cccc(CNC(=O)Nc4ccc(C(F)(F)F)cc4)c3)cccc21 | – | 172 | 73 | 12500 | –
Nc1ncnn2ccc(C(=O)Nc3cccc(CNC(=O)Nc4cccc(Cl)c4)c3)c12 | 2 | – | – | – | –
Nc1ncnn2ccc(C(=O)Nc3ccc(NC(=O)Nc4cccc(F)c4)cc3)c12 | 3 | 9 | – | – | IC50 (Aurora kinase A [8]): < 3 nM; IC50 [9]: > 10000 nM; IC50 [10]: < 3 nM; IC50 [11]: > 10000 nM; IC50 (Aurora kinase B [12]): < 3 nM
Nc1noc2cccc(C(=O)Nc3ccc(NC(=O)Nc4ccc(Cl)cc4)cc3)c12 | – | 140 | > 89 | > 12500 | –
Cc1ccc(NC(=O)NCc2cccc(NC(=O)c3ccn4ncnc(N)c34)c2)cc1 | 1 | – | – | – | –
Nc1noc2cccc(C(=O)Nc3cccc(CNC(=O)Cc4cccc(F)c4)c3)c12 | – | > 12500 | – | > 12500 | –
Nc1noc2cccc(C(=O)Nc3ccc(NC(=O)Nc4ccc(F)cc4)cc3)c12 | – | 480 | > 26 | > 12500 | –
Nc1noc2cccc(C(=O)Nc3cccc(CNC(=O)Nc4ccccc4)c3)c12 | 47 | 18 | 210 | 3790 | –
Nc1noc2cccc(C(=O)Nc3cccc(CNC(=O)Nc4ccc(Cl)cc4)c3)c12 | 12 | – | – | – | –
Nc1ncnn2ccc(C(=O)Nc3ccc(NC(=O)Nc4ccsc4)cc3)c12 | 6 | – | – | – | –
Nc1noc2cccc(C(=O)Nc3cccc(CNC(=O)Nc4cccc(F)c4)c3)c12 | 3 | 59 | 54 | 3180 | AUC (Mus musculus [3]): 5 uM.hr/ml; half-life [4]: 0.7 h; bioavailability [5]: 28%; clearance [6]: 8.83 mL/min/kg; Vd [7]: 0.54 L/kg
Nc1noc2cccc(C(=O)Nc3cccc(CNC(=O)Nc4ccc(F)cc4)c3)c12 | 30 | – | – | – | –
Cc1cccc(NC(=O)Nc2ccc(NC(=O)c3ccn4ncnc(N)c34)cc2)c1 | 9 | – | – | – | –
Nc1ncnn2ccc(C(=O)Nc3cccc(CNC(=O)Nc4ccc(Cl)cc4)c3)c12 | 1 | – | – | – | –
Nc1noc2cccc(C(=O)Nc3cccc(CNC(=O)Nc4ccc(F)c(F)c4)c3)c12 | 15 | 7 | 696 | 4780 | AUC (Mus musculus [3]): 8 uM.hr/ml; half-life [4]: 1.7 h; bioavailability [5]: 31%; inhibition in vivo at 50 mg/kg (Mus musculus [13]): 87%; clearance [6]: 6.5 mL/min/kg; Vd [7]: 0.96 L/kg
Nc1n[nH]c2cccc(C(=O)Nc3cccc(CNC(=O)Nc4cccc(F)c4)c3)c12 | 111 | – | – | – | –
Nc1nsc2cccc(C(=O)Nc3cccc(CNC(=O)Nc4ccc(C(F)(F)F)cc4)c3)c12 | 18 | – | – | – | –
Nc1ncnn2ccc(C(=O)Nc3cccc(CNC(=O)Nc4ccc(C(F)(F)F)cc4)c3)c12 | 6 | – | – | – | –
Nc1ncnn2ccc(C(=O)Nc3cccc(CNC(=O)Nc4cccc(F)c4)c3)c12 | 2 | – | – | – | –
Nc1noc2cccc(C(=O)Nc3cccc(CNC(=O)Nc4ccccc4F)c3)c12 | 124 | 55 | > 227 | > 12500 | –
Nc1n[nH]c2cccc(C(=O)Nc3cccc(CNC(=O)Nc4ccc(F)c(F)c4)c3)c12 | 143 | – | – | – | –
Nc1noc2cccc(C(=O)Nc3cccc(CC(=O)Nc4cccc(F)c4)c3)c12 | – | 450 | – | > 12500 | –
